Converted amounts (≈) assume the structure as drawn. The source made the active and inactive calls. No cut-off for these calls is given here.
What was measured:
Epidermophyton floccosum = experiment: Antifungal activity against Epidermophyton floccosum after 24 hrs; assay type: functional
[1] = system: Trichophyton interdigitale; experiment: Antifungal activity against Trichophyton interdigitale EL 5171 after 24 hrs; assay type: functional
Aspergillus niger = experiment: Antifungal activity against Aspergillus niger ATCC 16404 at 1000 ug/ml after 24 hrs; assay type: functional, organism-based
Saccharomyces cerevisiae = experiment: Antifungal activity against Saccharomyces cerevisiae NCIMB 080178 at 1000 ug/ml after 24 hrs; assay type: functional, organism-based
How it was run: (§1)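 Agar dilution in 96-well plates. Samples in DMSO, made up with sterile water, 1:2 serially diluted over six steps, then mixed with an equal volume of molten double-strength Sabouraud dextrose agar (200 µL per well). Yeasts were grown on SDA at 30 °C for 24 h and harvested in PBS. 100 µL inoculum (10⁵ CFU) was added per well and incubated at 30 °C for 24 h. Miconazole was the positive control.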

Candida albicans = experiment: Antifungal activity against Candida albicans ATCC 10234 at 1000 ug/ml after 24 hrs; assay type: functional, organism-based; how it was run: as §1
Penicillium chrysogenum = experiment: Antifungal activity against Penicillium notatum ATCC 11654 at 1000 ug/ml after 24 hrs; assay type: functional, organism-based
[2] = system: Neoscytalidium dimidiatum; experiment: Antifungal activity against Scytalidium dimidiatum at 1000 ug/ml after 24 hrs; assay type: functional, organism-based
Trichophyton rubrum = experiment: Antifungal activity against Trichophyton rubrum after 24 hrs
[3] = system: Scopulariopsis brevicaulis; experiment: Antifungal activity against Scopulariopsis brevicaulis at 1000 ug/ml after 24 hrs

Compound	MIC (Epidermophyton floccosum)	MIC [1]	MIC (Trichophyton rubrum)	Activity (Aspergillus niger)	Activity (Saccharomyces cerevisiae)	Activity (Candida albicans)	Activity (Penicillium chrysogenum)	Activity [2]	Activity [3]
CC(C)C1=CC=C2C(=CC[C@H]3C(C)(C)CCC[C@]23C)C1=O [DEOXYBUDDLEJONE]	2640 µM (≈ 751 µg/mL)	2640 µM (≈ 751 µg/mL)	2640 µM (≈ 751 µg/mL)	inactive	inactive	inactive	inactive	inactive	inactive
Clc1ccc(COC(Cn2ccnc2)c2ccc(Cl)cc2Cl)c(Cl)c1 (centres undefined) [MICONAZOLE]	5 µM (≈ 2.08 µg/mL)	5 µM (≈ 2.08 µg/mL)	5 µM (≈ 2.08 µg/mL)	inactive	inactive	inactive	inactive	inactive	inactive
C=C1CC/C=C(\C)C(=O)[C@H](OC(C)=O)[C@@H]2[C@@H]1CC2(C)C [BUDDLEDIN A]	43 µM (≈ 11.9 µg/mL)	43 µM (≈ 11.9 µg/mL)	43 µM (≈ 11.9 µg/mL)	inactive	inactive	inactive	inactive	inactive	inactive
C=C1CC/C=C(\C)C(=O)[C@H](O)[C@@H]2[C@@H]1CC2(C)C [BUDDLEDIN B]	51 µM (≈ 12 µg/mL)	51 µM (≈ 12 µg/mL)	51 µM (≈ 12 µg/mL)	inactive	inactive	inactive	inactive	inactive	inactive

The next lines start with results.

MIC (Epidermophyton floccosum)	MIC [1]	MIC (Trichophyton rubrum)	Compound	Activity (Aspergillus niger)	Activity (Saccharomyces cerevisiae)	Activity (Candida albicans)	Activity (Penicillium chrysogenum)	Activity [2]	Activity [3]
2500 µM (≈ 751 µg/mL)	2500 µM (≈ 751 µg/mL)	2500 µM (≈ 751 µg/mL)	CC(C)C1=CC=C2C(=C(O)C[C@H]3C(C)(C)CCC[C@]23C)C1=O [BUDDLEJONE]	inactive	inactive	inactive	inactive	inactive	inactive
625 µM (≈ 378 µg/mL)	625 µM (≈ 378 µg/mL)	625 µM (≈ 378 µg/mL)	CC(C)[C@]1(O)C(=O)C=C2[C@@]3(CC[C@H]4C(C)(C)CCC[C@]24C)[C@@H]2C(=O)[C@@](O)(C(C)C)[C@@H](C4=C2[C@@]2(C)CCCC(C)(C)[C@@H]2CC4)[C@H]31 [MAYTENONE]	inactive	inactive	inactive	inactive	inactive	inactive

— ChEMBL document CHEMBL1155579, “Known and novel terpenes from Buddleja globosa displaying selective antifungal activity against dermatophytes” (2000)
